Assay results from ChEMBL document CHEMBL3228031, “Prodrugs of 9-(beta-D-arabinofuranosyl)adenine 2. Synthesis and evaluation of a number of 2',3'- and 3',5'-di-O-acyl derivatives” (J Med Chem, 1979).
Values after ≈ are worked out from the molar mass of the structure shown. Active and inactive are the calls of the source. The calls are words filed in the database; no cut-off is given here.

Assays:
[1] = Aqueous solubility of the compound at pH 7; assay type: physicochemical
[2] = target: T1, Adenosine deaminase (Bos taurus, UniProt P56658); experiment: Activity of calf mucosal adenosine deaminase assessed as enzyme-mediated drug metabolism by liquid chromatographic analysis; assay type: ADME; settings: cattle
T1 sequence (P56658 whole entry): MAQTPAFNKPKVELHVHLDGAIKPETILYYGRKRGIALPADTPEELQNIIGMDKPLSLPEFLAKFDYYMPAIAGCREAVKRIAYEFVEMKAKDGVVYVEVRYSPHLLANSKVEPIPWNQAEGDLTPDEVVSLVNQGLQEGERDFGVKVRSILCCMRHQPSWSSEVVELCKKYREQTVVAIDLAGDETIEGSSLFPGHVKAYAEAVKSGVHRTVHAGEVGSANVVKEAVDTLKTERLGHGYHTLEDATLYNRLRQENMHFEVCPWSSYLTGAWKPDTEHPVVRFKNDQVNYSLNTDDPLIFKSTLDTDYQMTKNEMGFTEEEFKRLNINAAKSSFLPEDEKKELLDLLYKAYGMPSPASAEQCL
Procedure, shortened: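 Drug exposed to the deaminase, with enzyme level also raised 10- and 100-fold. Reaction mixtures analysed by reverse-phase C18 LC (aqueous acetonitrile eluent, 254-nm UV detection) for unchanged substrate.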

[3] = test system: Human alphaherpesvirus 1; experiment: Antiviral activity against Herpes simplex virus 1 assessed as plaque reduction at 5.47 x 10^-5 M by cell-based assay relative to vidarabine; assay type: functional
Procedure, shortened: (§1)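 HSV-1 plaque-reduction assay by the Hsiung–Melnick procedure. Challenge was 125-300 plaque-forming units. An ara-A control was run alongside each sample at the same molar concentration with an identical virus challenge. Data were confirmed by duplicate assay (±10%).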

[4] = test system: Human alphaherpesvirus 1; experiment: Antiviral activity against Herpes simplex virus 1 assessed as plaque reduction at 0.17 x 10^-5 M by cell-based assay relative to control; assay type: functional; procedure, shortened: as §1
[5] = test system: Human alphaherpesvirus 1; experiment: Antiviral activity against Herpes simplex virus 1 assessed as plaque reduction at 1.71 x 10^-5 M by cell-based assay relative to vidarabine; assay type: functional; procedure, shortened: as §1
[6] = test system: Human alphaherpesvirus 1; experiment: Antiviral activity against Herpes simplex virus 1 assessed as plaque reduction at 0.17 x 10^-5 M by cell-based assay relative to vidarabine; assay type: functional; procedure, shortened: as §1
[7] = test system: Human alphaherpesvirus 1; experiment: Antiviral activity against Herpes simplex virus 1 assessed as plaque reduction at 1.75 x 10^-5 M by cell-based assay relative to control; assay type: functional; procedure, shortened: as §1
[8] = test system: Human alphaherpesvirus 1; experiment: Antiviral activity against Herpes simplex virus 1 assessed as plaque reduction at 0.18 x 10^-5 M by cell-based assay relative to control; assay type: functional; procedure, shortened: as §1
[9] = test system: Human alphaherpesvirus 2; experiment: Antiviral activity against Herpes simplex virus 2 Magill infected in guinea pig assessed as prevention of vaginal discharge at 3% compound concentration treated intravaginally bid for 4 days measured on day 16 post-infection; assay type: functional, organism-based
Procedure, shortened: (§2)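 Animals were infected intravaginally with 1 × 10^2.82 PFU in 0.1 mL. Drug ointments were given intravaginally starting 4 h postinfection, then twice daily for 4 days, filling the vagina. Clinical signs were scored as animals positive/infected. Cure meant no symptoms, or symptoms healed by day 16 postinfection; it was reported as cured/infected.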

[10] = test system: Human alphaherpesvirus 2; experiment: Antiviral activity against Herpes simplex virus 2 Magill infected in guinea pig assessed as cured animal at 3% compound concentration treated intravaginally bid for 4 days measured on day 16 post-infection; assay type: functional, organism-based; procedure, shortened: as §2
[11] = test system: Human alphaherpesvirus 2; experiment: Antiviral activity against Herpes simplex virus 2 Magill infected in guinea pig assessed as prevention of inflammation at 3% compound concentration treated intravaginally bid for 4 days measured on day 16 post-infection; assay type: functional, organism-based; procedure, shortened: as §2
[12] = test system: Human alphaherpesvirus 2; experiment: Antiviral activity against Herpes simplex virus 2 Magill infected in guinea pig assessed as prevention of vesiculation of labia and vulva at 3% compound concentration treated intravaginally bid for 4 days measured on day 16 post-infection; assay type: functional, organism-based; procedure, shortened: as §2
[13] = test system: Human alphaherpesvirus 2; experiment: Antiviral activity against Herpes simplex virus 2 Magill infected in guinea pig assessed as prevention of vulvo-vaginal swelling at 3% compound concentration treated intravaginally bid for 4 days measured on day 16 post-infection; assay type: functional, organism-based; procedure, shortened: as §2
[14] = test system: Human alphaherpesvirus 2; experiment: Antiviral activity against Herpes simplex virus 2 Magill infected in guinea pig assessed as prevention of paralysis at 3% compound concentration treated intravaginally bid for 4 days measured on day 16 post-infection; assay type: functional, organism-based; procedure, shortened: as §2
[15] = test system: Human alphaherpesvirus 2; experiment: Antiviral activity against Herpes simplex virus 2 Magill infected in guinea pig assessed as prevention of death at 3% compound concentration treated intravaginally bid for 4 days measured on day 16 post-infection; assay type: functional, organism-based; procedure, shortened: as §2
[16] = organism: Cavia porcellus; experiment: Toxicity in albino guinea pig assessed as occurrence of irritation at 3% compound concentration treated intravaginally bid for 4 days; assay type: organism-based; settings: in vivo, other, 96 h
[17] = test system: Human alphaherpesvirus 1; experiment: Antiviral activity against Herpes simplex virus 1 assessed as plaque reduction at 0.18 x 10^-5 M by cell-based assay relative to vidarabine; assay type: functional; procedure, shortened: as §1
[18] = test system: Human alphaherpesvirus 1; experiment: Antiviral activity against Herpes simplex virus 1 assessed as plaque reduction at 1.75 x 10^-5 M by cell-based assay relative to vidarabine; assay type: functional; procedure, shortened: as §1
[19] = test system: Human alphaherpesvirus 1; experiment: Antiviral activity against Herpes simplex virus 1 assessed as plaque reduction at 1.76 x 10^-5 M by cell-based assay relative to control; assay type: functional; procedure, shortened: as §1
[20] = test system: Human alphaherpesvirus 1; experiment: Antiviral activity against Herpes simplex virus 1 assessed as plaque reduction at 1.76 x 10^-5 M by cell-based assay relative to vidarabine; assay type: functional; procedure, shortened: as §1
[21] = test system: Human alphaherpesvirus 1; experiment: Antiviral activity against Herpes simplex virus 1 assessed as plaque reduction at 1.83 x 10^-5 M by cell-based assay relative to control; assay type: functional; procedure, shortened: as §1
[22] = organism: Cavia porcellus; experiment: Toxicity in albino guinea pig assessed as development of erythema at 3% compound concentration treated intravaginally bid for 4 days; assay type: organism-based; settings: in vivo, other, 96 h
Procedure, shortened: (§3)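 Uninfected control animals received drug ointment intravaginally (topical), twice daily for 4 days, in an amount enough to fill the vagina.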

[23] = organism: Cavia porcellus; experiment: Toxicity in albino guinea pig assessed as death at 3% compound concentration treated intravaginally bid for 4 days; assay type: organism-based; settings: in vivo, other, 96 h; procedure, shortened: as §3
[24] = test system: Human alphaherpesvirus 1; experiment: Antiviral activity against Herpes simplex virus 1 assessed as plaque reduction at 1.83 x 10^-5 M by cell-based assay relative to vidarabine; assay type: functional; settings: Human alphaherpesvirus 1, read-out: INH; procedure, shortened: as §1
[25] = test system: Human alphaherpesvirus 1; experiment: Antiviral activity against Herpes simplex virus 1 assessed as plaque reduction at 0.53 x 10^-5 M by cell-based assay relative to control; assay type: functional; settings: Human alphaherpesvirus 1, read-out: INH; procedure, shortened: as §1
[26] = test system: Human alphaherpesvirus 1; experiment: Antiviral activity against Herpes simplex virus 1 assessed as plaque reduction at 0.53 x 10^-5 M by cell-based assay relative to vidarabine; assay type: functional; procedure, shortened: as §1

Compound: Nc1ncnc2c1ncn2[C@@H]1O[C@H](CO)[C@@H](OC(=O)c2ccccc2)[C@@H]1OC(=O)c1ccccc1
- solubility ([1]; aqueous, read-out: solubility): < 10 µg/mL
- Stability [2]: Stable
- inhibition at 54.7 µM [3]: 100%

Compound: CC(=O)O[C@H]1[C@H](O)[C@H](n2cnc3c(N)ncnc32)O[C@@H]1CO
- solubility ([1]; buffer): soluble
- Stability [2]: Unstable
- inhibition at 1.7 µM [4]: 9%
- inhibition at 17.1 µM [5]: 87%
- inhibition at 1.7 µM [6]: 36%

Compound: CC(=O)O[C@H]1[C@H](O)[C@@H](CO)O[C@H]1n1cnc2c(N)ncnc21
- solubility ([1]; buffer): soluble
- Stability [2]: Stable
- inhibition at 1.7 µM [4]: 0%
- inhibition at 17.1 µM [5]: 90%
- inhibition at 1.7 µM [6]: 60%

Compound: CC(=O)O[C@H]1[C@H](OC(C)=O)[C@@H](CO)O[C@H]1n1cnc2c(N)ncnc21
- solubility ([1]; aqueous, read-out: solubility): 33000 µg/mL (≈ 93.9 mM)
- Stability [2]: Stable
- inhibition at 17.5 µM [7]: 68%
- inhibition at 1.8 µM [8]: 0%
- Activity [9]: Active
- Activity [10]: Active
- Activity [11]: Active
- Activity [12]: Active
- Activity [13]: Active
- Activity [14]: Active
- Activity [15]: Active
- Activity [16]: Non-toxic
- inhibition at 1.8 µM [17]: 40%
- inhibition at 17.5 µM [18]: 100%

Compound: CCC(=O)O[C@H]1[C@H](O)[C@@H](CO)O[C@H]1n1cnc2c(N)ncnc21
- solubility ([1]; buffer): soluble
- Stability [2]: Stable
- inhibition at 1.8 µM [8]: 4%
- inhibition at 17.6 µM [19]: 35%
- inhibition at 1.8 µM [17]: 36%
- inhibition at 17.6 µM [20]: 88%

Compound: CCC(=O)O[C@H]1[C@H](OC(=O)CC)[C@@H](CO)O[C@H]1n1cnc2c(N)ncnc21
- solubility ([1]; aqueous, read-out: solubility): 4500 µg/mL (≈ 11.9 mM)
- Stability [2]: Stable
- inhibition at 18.3 µM [21]: 15%
- Activity [9]: Active
- Activity [11]: Active
- Activity [12]: Active
- Activity [13]: Active
- Activity [14]: Active
- Activity [15]: Active
- Activity [22]: Toxic
- Activity [23]: Toxic
- inhibition at 1.8 µM [17]: 60%
- inhibition at 18.3 µM [24]: 90%

Compound: CC(C)C(=O)O[C@H]1[C@H](OC(=O)C(C)C)[C@@H](CO)O[C@H]1n1cnc2c(N)ncnc21
- solubility ([1]; aqueous, read-out: solubility): 420 µg/mL (≈ 1.03 mM)
- Stability [2]: Stable
- inhibition at 5.3 µM [25]: 0%
- inhibition at 17.1 µM [5]: 90%
- inhibition at 5.3 µM [26]: 73%
